Measurements as given in article PMC10527240 (International journal of biological macromolecules, 2023).

Assays:
HRPT cells = assay: Palmitate-induced lipoapoptosis by TUNEL in HRPT cells; format: cell-based, human; details: for Effect on palmitate-induced lipoapoptosis: drug 5 μM, 2 hr, then palmitate 100 μM, 16 hr
In short: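 Immortalized human kidney proximal tubule cells were grown to near confluence on glass coverslips. They were preincubated with test compound (5 μM, 2 hr, 37°C), then albumin-complexed palmitate was added (100 μM, 16 hr, 37°C). Fixed cells were scored by TUNEL under fluorescence microscopy at 400X by blinded operators, ten random fields, one experiment. Mean ± SD; ANOVA.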

human FATP2 = human FATP2 (Homo sapiens, UniProt O14975); assay: BODIPY-C16 FA uptake in HRPT cells stably expressing human FATP2; format: cell-based

Compound	Effect on palmitate-induced lipoapoptosis (HRPT cells)	IC50 (HRPT cells; read-out: IC50 for palmitate-induced apoptosis, compound 2 hr 37° C, then palmitate 100 μM, 16 hr) [nM]	IC50 (human FATP2) [nM]
Cc1ccc2c(c1)C1(NN=C(c3ccccc3)S1)C(=O)N2 (centres unmarked) [Compound 1]	protective	600	–
O=C1Nc2ccc(Br)cc2C12NN=C(c1ccccc1)S2 (centres unmarked) [Lipofermata]	protective	–	–
CCCCCc1cccc(CC(=O)O)c1 [PBI-4050]	–	–	> 500000
Grassofermata	increased apoptosis	–	–
